{
  "source": "paper PMC3741069",
  "about": "(Biochemistry, 2013)",
  "assay_in_all_cases": "spectral perturbation titration",
  "assay_type_in_all_cases": "binding",
  "key": {"nitrate reductase (NarB) [1]": {"biological_target": "T1, nitrate reductase (NarB) (Synechococcus elongatus, UniProt P39458, K72R)", "T1 sequence (P39458 15-729 K72R)": "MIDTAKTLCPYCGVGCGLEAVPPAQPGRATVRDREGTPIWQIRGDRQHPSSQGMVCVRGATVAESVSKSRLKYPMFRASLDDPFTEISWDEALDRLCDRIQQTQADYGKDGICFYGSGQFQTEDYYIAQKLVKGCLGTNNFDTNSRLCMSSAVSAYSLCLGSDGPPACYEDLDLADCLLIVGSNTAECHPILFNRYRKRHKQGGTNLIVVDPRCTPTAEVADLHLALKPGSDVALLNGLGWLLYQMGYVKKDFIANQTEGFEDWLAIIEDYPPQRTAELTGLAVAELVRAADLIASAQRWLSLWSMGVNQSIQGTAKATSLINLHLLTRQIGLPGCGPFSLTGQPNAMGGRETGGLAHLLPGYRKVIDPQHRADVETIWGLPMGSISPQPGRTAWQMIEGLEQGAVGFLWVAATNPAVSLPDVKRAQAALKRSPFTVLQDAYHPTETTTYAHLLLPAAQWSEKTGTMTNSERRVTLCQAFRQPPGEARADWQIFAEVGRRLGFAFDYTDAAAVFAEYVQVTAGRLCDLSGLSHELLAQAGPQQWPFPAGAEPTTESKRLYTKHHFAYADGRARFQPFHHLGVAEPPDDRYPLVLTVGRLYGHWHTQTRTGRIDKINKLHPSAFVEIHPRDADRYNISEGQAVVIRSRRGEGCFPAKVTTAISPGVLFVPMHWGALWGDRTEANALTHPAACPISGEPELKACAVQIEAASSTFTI", "summary_of_the_method": "(§1)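 Single-residue NarB variants were made by site-directed mutagenesis and expressed and purified as for wild type (His6, Co affinity, DEAE, gel filtration). Complex formation with ferredoxin or nitrate was followed by difference absorbance at variant-specific wavelength pairs chosen for signal:noise. The change at saturating nitrate was taken as 100% complex. Kd came from fitting perturbation magnitude against ligand concentration to a single binding isotherm.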"}, "nitrate reductase (NarB) [2]": {"biological_target": "T2, nitrate reductase (NarB) (Synechococcus elongatus, UniProt P39458, R160Q)", "T2 sequence (P39458 15-729 R160Q)": "T1 sequence (P39458 15-729 K72R) with R58K, R146Q", "summary_of_the_method": "as §1"}, "nitrate reductase (NarB) [3]": {"biological_target": "T3, nitrate reductase (NarB) (Synechococcus elongatus, UniProt P39458, K72Q)", "T3 sequence (P39458 15-729 K72Q)": "T1 sequence (P39458 15-729 K72R) with R58Q", "summary_of_the_method": "as §1"}},
  "note": "Residue numbers refer to the chain shown, from its start.",
  "data": [
    {"smiles": "O=[N+]([O-])O", "note": "[nitrate]", "values": [
      {"measurement": "Kd", "setting": "nitrate reductase (NarB) [1]", "result": "15.5 ± 5", "unit": "µM"},
      {"measurement": "Kd", "setting": "nitrate reductase (NarB) [2]", "result": "1.5 ± 0.4", "unit": "µM"},
      {"measurement": "Kd", "setting": "nitrate reductase (NarB) [3]", "result": "8 ± 2.3", "unit": "µM"}
    ]}
  ]
}
